Legend:
Assay type in all cases: functional
OVCAR-3 = assay: Growth inhibition of human OVCAR3 cells after 48 hrs by SRB assay; settings: OVCAR-3, 48 h
How it was run: (§1)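 NCI-60 panel screen. Cells exposed for 48 h to five concentrations (10−4, 10−5, 10−6, 10−7 and 10−8 M). Sulforhodamine B optical density is read just before compound addition (time zero) and after 48 h, for both treated and vehicle-control wells. Percent growth is calculated against control. GI50 is the concentration giving a 50% reduction in net cell growth relative to cell numbers on day 0.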

[1] = Growth inhibition of human RXF393 cells after 48 hrs by SRB assay; settings: RXF 393, 48 h; how it was run: as §1
MDA-MB-231 = assay: Growth inhibition of human MDA-MB-231/ATCC cells after 48 hrs by SRB assay; settings: MDA-MB-231, 48 h; how it was run: as §1
OVCAR-5 = assay: Growth inhibition of human OVCAR5 cells after 48 hrs by SRB assay; settings: OVCAR-5, 48 h; how it was run: as §1
HOP-62 = assay: Growth inhibition of human HOP62 cells after 48 hrs by SRB assay; settings: HOP-62, 48 h; how it was run: as §1
SW-620 = assay: Growth inhibition of human SW620 cells after 48 hrs by SRB assay; settings: SW-620, 48 h
How it was run: (§2)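 NCI-60 panel cells; preliminary single-dose screen at 10−5 M, then five-dose testing at 10−4 to 10−8 M (tenfold steps) with 48 h exposure. SRB-stained optical density read before compound addition (time zero), after 48 h with compound, and with vehicle control. Percent growth is calculated against control. GI50 is the concentration giving 50% reduction in net growth relative to day-0 cell number.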

SN12C = assay: Growth inhibition of human SN12C cells after 48 hrs by SRB assay; how it was run: as §1
UACC-62 = assay: Growth inhibition of human UACC62 cells after 48 hrs by SRB assay; settings: UACC-62, 48 h; how it was run: as §2
OVCAR-4 = assay: Growth inhibition of human OVCAR4 cells after 48 hrs by SRB assay; settings: OVCAR-4, 48 h; how it was run: as §1
[2] = Growth inhibition of human BT549 cells after 48 hrs by SRB assay; settings: BT-549, 48 h; how it was run: as §1
[3] = Growth inhibition of human LOXIMVI cells after 48 hrs by SRB assay; settings: LOX IMVI; how it was run: as §1
M14 = assay: Growth inhibition of human M14 cells after 48 hrs by SRB assay; settings: M14, 48 h; how it was run: as §1
MDA-MB-435 = assay: Growth inhibition of human MDA-MB-435 cells after 48 hrs by SRB assay; settings: MDA-MB-435, 48 h; how it was run: as §1
[4] = Growth inhibition of human HCC2998 cells after 48 hrs by SRB assay; settings: HCC 2998, 48 h; how it was run: as §1
A498 = assay: Growth inhibition of human A498 cells after 48 hrs by SRB assay; settings: A498, 48 h; how it was run: as §1
SNB-75 = assay: Growth inhibition of human SNB75 cells after 48 hrs by SRB assay; settings: SNB-75, 48 h; how it was run: as §2
SK-MEL-2 = assay: Growth inhibition of human SK-MEL-2 cells after 48 hrs by SRB assay; settings: SK-MEL-2, 48 h; how it was run: as §1
Malme-3M = assay: Growth inhibition of human MALME-3M cells after 48 hrs by SRB assay; how it was run: as §1
SR = assay: Growth inhibition of human SR cells after 48 hrs by SRB assay; how it was run: as §2
UACC-257 = assay: Growth inhibition of human UACC257 cells after 48 hrs by SRB assay; settings: UACC-257, 48 h; how it was run: as §2
NCI-H460 = assay: Growth inhibition of human NCI-H460 cells after 48 hrs by SRB assay; settings: NCI-H460, 48 h; how it was run: as §1
[5] = Growth inhibition of human MOLT4 cells after 48 hrs by SRB assay; settings: MOLT-4, 48 h; how it was run: as §1
HL-60(TB) = assay: Growth inhibition of human HL-60(TB) cells after 48 hrs by SRB assay; settings: HL-60, 48 h
How it was run: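 NCI-60 panel screen: cells were exposed to test agent at five concentrations (10−4, 10−5, 10−6, 10−7 and 10−8 M) for 48 h. Sulforhodamine B optical density was read at time zero and after exposure to compound or vehicle control, and growth percentage versus control was calculated. GI50 was taken as the concentration giving a 50% reduction in net cell growth relative to day 0 cell numbers.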

786-0 = assay: Growth inhibition of human 786-0 cells after 48 hrs by SRB assay; settings: 786-0, 48 h; how it was run: as §1
MDA-MB-468 = assay: Growth inhibition of human MDA-MB-468 cells after 48 hrs by SRB assay; settings: MDA-MB-468, 48 h; how it was run: as §1
[6] = Growth inhibition of human HOP92 cells after 48 hrs by SRB assay; settings: HOP-92, 48 h; how it was run: as §1
IGROV-1 = assay: Growth inhibition of human IGROV1 cells after 48 hrs by SRB assay; settings: IGROV-1, 48 h; how it was run: as §1
CAKI-1 = assay: Growth inhibition of human Caki1 cells after 48 hrs by SRB assay; settings: CAKI-1, 48 h; how it was run: as §1
MCF7 = assay: Growth inhibition of human MCF7 cells after 48 hrs by SRB assay; settings: MCF7, 48 h; how it was run: as §1
SK-MEL-5 = assay: Growth inhibition of human SK-MEL-5 cells after 48 hrs by SRB assay; settings: SK-MEL-5, 48 h; how it was run: as §1
U-251 = assay: Growth inhibition of human U251 cells after 48 hrs by SRB assay; settings: U-251, 48 h; how it was run: as §2
A549 = assay: Growth inhibition of human A549/ATCC cells after 48 hrs by SRB assay; settings: A549, 48 h; how it was run: as §1
CCRF-CEM = assay: Growth inhibition of human CCRF-CEM cells after 48 hrs by SRB assay; how it was run: as §1
[7] = Growth inhibition of human NCI-ADR-RES cells after 48 hrs by SRB assay; how it was run: as §1
PC-3 = assay: Growth inhibition of human PC3 cells after 48 hrs by SRB assay; settings: PC-3, 48 h; how it was run: as §1
NCI-H23 = assay: Growth inhibition of human NCI-H23 cells after 48 hrs by SRB assay; settings: NCI-H23, 48 h; how it was run: as §1
[8] = Growth inhibition of human Hs578T cells after 48 hrs by SRB assay; settings: Hs-578T; how it was run: as §1
K562 = assay: Growth inhibition of human K562 cells after 48 hrs by SRB assay; settings: K562, 48 h; how it was run: as §1
HT-29 = assay: Growth inhibition of human HT-29 cells after 48 hrs by SRB assay; settings: HT-29, 48 h; how it was run: as §1
NCI-H322M = assay: Growth inhibition of human NCI-H322M cells after 48 hrs by SRB assay; how it was run: as §1
HCT-15 = assay: Growth inhibition of human HCT15 cells after 48 hrs by SRB assay; settings: HCT-15, 48 h; how it was run: as §1
T47D = assay: Growth inhibition of human T47D cells after 48 hrs by SRB assay; how it was run: as §2
SNB-19 = assay: Growth inhibition of human SNB19 cells after 48 hrs by SRB assay; settings: SNB-19, 48 h; how it was run: as §1
NCI-H522 = assay: Growth inhibition of human NCI-H522 cells after 48 hrs by SRB assay; settings: NCI-H522, 48 h; how it was run: as §1

For `COc1cc(/C=C/c2cc3ccccc3o2)cc(OC)c1OC`, which GI50 (OVCAR-3) is on record?
Its GI50 is 429 nM.

And the GI50 [1]?
The GI50 was 329 nM.

And the GI50 (MDA-MB-231)?
The GI50 was 1170 nM.

And the GI50 (OVCAR-5)?
Its GI50 is 2940 nM.

What about the GI50 (HOP-62) of the same compound?
The GI50 was 775 nM.

What about the GI50 (SW-620) of the same compound?
The GI50 was 444 nM.

What about the GI50 (SN12C) of the same compound?
The GI50 was 4090 nM.

And the GI50 (UACC-62)?
The GI50 was 507 nM.

What about the GI50 (OVCAR-4) of the same compound?
Its GI50 is 1150 nM.

And the GI50 [2]?
The GI50 was 1090 nM.

And the GI50 [3]?
The GI50 was 895 nM.

And the GI50 (M14)?
The GI50 was 479 nM.

What about the GI50 (MDA-MB-435) of the same compound?
Its GI50 is 78 nM.

What about the GI50 [4] of the same compound?
The GI50 was 334 nM.

And the GI50 (A498)?
The GI50 was 408 nM.

And the GI50 (SNB-75)?
Its GI50 is 475 nM.

What about the GI50 (SK-MEL-2) of the same compound?
The GI50 was 767 nM.

And the GI50 (Malme-3M)?
The GI50 was 413 nM.

What about the GI50 (SR) of the same compound?
The GI50 was 94 nM.

What about the GI50 (UACC-257) of the same compound?
Its GI50 is 16400 nM.

And the GI50 (NCI-H460)?
The GI50 was 416 nM.

What about the GI50 [5] of the same compound?
Its GI50 is 852 nM.

And the GI50 (HL-60(TB))?
Its GI50 is 356 nM.

And the GI50 (786-0)?
Its GI50 is 850 nM.

What about the GI50 (MDA-MB-468) of the same compound?
The GI50 was 662 nM.

What about the GI50 [6] of the same compound?
The GI50 was 170 nM.

And the GI50 (IGROV-1)?
The GI50 was 807 nM.

What about the GI50 (CAKI-1) of the same compound?
Its GI50 is 580 nM.

What about the GI50 (MCF7) of the same compound?
Its GI50 is 373 nM.

What about the GI50 (SK-MEL-5) of the same compound?
Its GI50 is 345 nM.

And the GI50 (U-251)?
The GI50 was 668 nM.

And the GI50 (A549)?
Its GI50 is 615 nM.

And the GI50 (CCRF-CEM)?
Its GI50 is 425 nM.

What about the GI50 [7] of the same compound?
Its GI50 is 511 nM.

And the GI50 (PC-3)?
The GI50 was 524 nM.

What about the GI50 (NCI-H23) of the same compound?
The GI50 was 3090 nM.

What about the GI50 [8] of the same compound?
Its GI50 is 499 nM.

And the GI50 (K562)?
The GI50 was 267 nM.

And the GI50 (HT-29)?
Its GI50 is 375 nM.

What about the GI50 (NCI-H322M) of the same compound?
Its GI50 is 15900 nM.

And the GI50 (HCT-15)?
The GI50 was 402 nM.

And the GI50 (T47D)?
Its GI50 is 693 nM.

What about the GI50 (SNB-19) of the same compound?
The GI50 was 584 nM.

What about the GI50 (NCI-H522) of the same compound?
Its GI50 is 436 nM.

Reference: ChEMBL document CHEMBL3596157, “Heteroaromatic analogs of the resveratrol analog DMU-212 as potent anti-cancer agents” (2015)
